Assay results taken from ChEMBL document CHEMBL1149244, “Novel azido and isothiocyanato analogues of [3-(4-phenylalkylpiperazin-1-yl)propyl]bis(4-fluorophenyl)amines as potential irreversible ligands for the dopamine transporter” (J Med Chem, 2004).

Target: Sodium-dependent dopamine transporter (Rattus norvegicus, UniProt P23977)
Experiment: Displacement of [3H]WIN-35428 from DAT in Sprague-Dawley rat striatum
In short: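 Male Sprague-Dawley rat striatal membranes (homogenized in ice-cold modified Krebs-HEPES, pH 7.4; washed by centrifugation), 2.5 mg original wet weight per tube, preincubated 5 min with or without test compound. Nonspecific binding defined with 0.1 mM cocaine. Filtration on BSA-presoaked GF/B filters, scintillation counting. Triplicates. IC50 and Hill coefficient reported.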

Chain of Sodium-dependent dopamine transporter (P23977 whole entry): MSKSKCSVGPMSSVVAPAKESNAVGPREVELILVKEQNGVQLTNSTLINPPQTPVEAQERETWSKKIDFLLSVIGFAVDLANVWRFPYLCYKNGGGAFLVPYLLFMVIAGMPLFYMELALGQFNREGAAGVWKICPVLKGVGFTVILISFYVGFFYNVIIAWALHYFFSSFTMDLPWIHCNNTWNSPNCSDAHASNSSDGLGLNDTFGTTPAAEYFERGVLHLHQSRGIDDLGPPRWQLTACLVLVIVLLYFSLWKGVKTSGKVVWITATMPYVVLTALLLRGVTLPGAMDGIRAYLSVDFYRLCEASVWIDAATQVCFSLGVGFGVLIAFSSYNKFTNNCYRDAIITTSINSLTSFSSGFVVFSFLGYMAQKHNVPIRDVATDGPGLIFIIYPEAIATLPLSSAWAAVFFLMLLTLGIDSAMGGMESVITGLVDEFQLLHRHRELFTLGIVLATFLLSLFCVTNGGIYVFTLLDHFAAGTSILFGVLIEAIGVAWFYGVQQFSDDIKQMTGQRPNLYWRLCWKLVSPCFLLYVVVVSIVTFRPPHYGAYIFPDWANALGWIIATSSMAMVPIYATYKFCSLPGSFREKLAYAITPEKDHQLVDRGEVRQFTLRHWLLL

| SMILES | IC50 |
| --- | --- |
| Fc1ccc(N(CCCN2CCN(Cc3ccccc3)CC2)c2ccc(F)cc2)cc1 | 29.7 nM |
| [N-]=[N+]=Nc1ccc(CCN2CCN(CCOC(c3ccccc3)c3ccccc3)CC2)cc1I | 5.61 nM |
| Fc1ccc(N(CCCN2CCN(CCCc3ccccc3)CC2)c2ccc(F)cc2)cc1 | 19.5 nM |
| Fc1ccc(N(CCCN2CCN(Cc3ccc(N=C=S)cc3)CC2)c2ccc(F)cc2)cc1 | 75.4 nM |
| Fc1ccc(N(CCCN2CCN(CCc3ccc(N=C=S)cc3)CC2)c2ccc(F)cc2)cc1 | 68.3 nM |
| Fc1ccc(N(CCCN2CCN(CCCc3ccc(N=C=S)cc3)CC2)c2ccc(F)cc2)cc1 | 99.8 nM |

Other lines, results leading:

| IC50 | SMILES |
| --- | --- |
| 66 nM | Fc1ccc(N(CCCN2CCN(CCc3ccc(N=C=S)c(I)c3)CC2)c2ccc(F)cc2)cc1 |
| 242 nM | [N-]=[N+]=Nc1ccc(CN2CCN(CCCN(c3ccc(F)cc3)c3ccc(F)cc3)CC2)cc1I |
| 163 nM | [N-]=[N+]=Nc1ccc(CCN2CCN(CCCN(c3ccc(F)cc3)c3ccc(F)cc3)CC2)cc1I |
| 282 nM | [N-]=[N+]=Nc1ccc(CCCN2CCN(CCCN(c3ccc(F)cc3)c3ccc(F)cc3)CC2)cc1I |
| 95.5 nM | Fc1ccc(N(CCCN2CCN(CCCc3ccc(N=C=S)c(I)c3)CC2)c2ccc(F)cc2)cc1 |
